Consider 38 variants from the RNAGym collection of RNA variant scans (doi:10.1126/science.aae0568).

Sequences and labels used below:
B1: tRNA (parent)
chain: GUUCCGUUGGCGUAAUGGUAACGCGUCUCCCUCCUAAGGAGAAGACUGCGGGUUCGAGUCCCGUACGGAACG

Fewer inactive variants are shown than the library holds. Some results are limits rather than exact numbers.

The variants in this data set derive from B1. Description: yeast fitness relative to wild type (ratio to wild type); higher = fitter; tRNA-Arg(CCU), competitive growth, 37 C, YPD. The method in brief: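 Amplicons of the tRNA-Arg(CCU) gene were sequenced, 100-nucleotide paired-end, from the start population and from each end population of a pooled yeast competition. The competition, in six parallel replicates, lasted 24 hours in YPD at 37°C. Fitness relative to wild type was calculated from changes in genotype frequencies. Genotypes had to have ≥ 100 starting reads, and estimates < 0.5 were set to 0.5.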
For the variant GUUCCGUUGGCGUAAUGGUAACGCGUAUCCCUCCUAAGGAGAAGACUGCGGGUUCGAGUCCCGUUCGGAACG [C27A A65U], the yeast fitness is 0.678. As for GUUCCGUUGGCGUAAUGGUAACGCGUAUCCCUCCUAAGAAGCAGACUCCGGGUUCGAGUUCCGUACGGAACG [C27A G39A A42C G48C C60U], the figure is at most 0.5; as for GUUCCGUUGGCGUAAUGGUAACGCGUAUCCCUCCUAAGGAGAAGACUGCGGGUUCGAGUCCGGUUCGGAACG [C27A C62G A65U], at most 0.5. Next, GUUCCGUUGGCGUAAUGGUAACGCGUAUCCCUCCUUUGGAGAAGACUCCGGGUUCGAGUCUCGUACGGAACG [C27A A36U A37U G48C C61U]: at most 0.5; GUUCCGUUGGCGUAAUGGUAACGCGUAUCCGUCCUAAGGAGAACACUGCGGGUUCGAGUCCCGUACGGAACG [C27A C31G G44C]: at most 0.5; GUUCCGUUGGCGUAAUGGUAACGCGUAUCCCUCCUAAGAAGAAGACUGCGGGUUCGGGUCCCGUACGGAACG [C27A G39A A57G]: at most 0.5. As for GUUCCGUUGGCGUAAUGGUAACGCGUAUCCCUCCUAAGGAGAAGACUGCGGGUUCGAGUCCCGUAGGGACCG [C27A C66G A70C], the figure is at most 0.5; as for GUUCCGUUGGCGUAAUGGUAACGCGUAUCCCUCCUAAGGAGAACACUGCGGGUUCGAGUCCCGUACGGAACG [C27A G44C], 0.782; as for GUUCCGUUGGCGUAAUGGUAACGCGUAUCCCUCCUAAGGAGACGACUGCGGGUUCGAGUCCCGUACGGCACG [C27A A43C A69C], 0.748. For GUUCCGUUGGCGUAAUGGUAACGCGUAUCCCUCCUCAGGAGUAGACUGCGGGUUCGAGUCCCGUACGGAACG [C27A A36C A42U], the yeast fitness is at most 0.5. As for GUUCCGUUGGCGUAAUGGUAACGCGUAUCCGUCCUAAGGAGAAGACUGCGGGUCCGAGUCCCGUACGGAACG [C27A C31G U54C], the figure is 0.744; as for GUUCCGUUGGCGUAAUGGUAACGCGUAUCCCUCCUAAGGAGAAGUCUGCGGAUUCGAGUCCCGUACGGAACG [C27A A45U G52A], at most 0.5. Next, GUUCCGUUGGCGUAAUGGUAACGCGUAUCCCUCCUAAGGAGAAGACUGCGGGUUCGAGUCGCGUAUGGUACG [C27A C61G C66U A69U]: at most 0.5. Next, GUUCCGUUGGCGUAAUGGUAACGCGUAUCCCUCCUAAGGAGAAGACUGCGGGUUCGAGUCUCGUAUGGAACG [C27A C61U C66U]: at most 0.5.

In the case of GUUCCGUUGGCGUAAUGGUAACGCGUAUCCAUCCUAAGGAGAAGACUGCGGAUUCGACUCCCGUACGGAACG [C27A C31A G52A G58C], the yeast fitness was at most 0.5. Take GUUCCGUUGGCGUAAUGGUAACGCGUAUCCCUCCUAAGCAGAAGACUGCGGGUUCGUGUCCCGUACGGAUCG [C27A G39C A57U A70U]: the yeast fitness was at most 0.5. GUUCCGUUGGCGUAAUGGUAACGCGUAUCCCUCCUAUGGAGAAGACUGCGGGUUCGAGUCCCGUACGGAUCG [C27A A37U A70U]: the yeast fitness was 0.548. Next, GUUCCGUUGGCGUAAUGGUAACGCGUAUCCCUCCUAAGGGGAAGACUGCGGGUUCGAGUCGCGUACGGAACG [C27A A40G C61G]: 0.614; GUUCCGUUGGCGUAAUGGUAACGCGUAUCCCUCCUAAGCAGAAGACUGCGGGUUGGAGUCCCGUUCGGAACG [C27A G39C C55G A65U]: at most 0.5. As for GUUCCGUUGGCGUAAUGGUAACGCGUAUCCCUCCUAAGGAGAAGAAUGCGGGUUCGAGUCCCGUACGGGACG [C27A C46A A69G], the figure is 0.582. As for GUUCCGUUGGCGUAAUGGUAACGCGUAUCCCUCCUAAGGAGAAGACUGUGGGUUCGAGUCACGUACGGAACG [C27A C49U C61A], the figure is at most 0.5. For GUUCCGUUGGCGUAAUGGUAACGCGUAUCCCUCCUAAGGAGACGACUGCGGGUCCGAGUCCCGUACGGAACG [C27A A43C U54C], the yeast fitness stood at 0.624. Next, GUUCCGUUGGCGUAAUGGUAACGCGUAUCCCUCCUAACGAGAAGACUGCGGGUUCGAGUCCCGUACGGAACG [C27A G38C]: 0.609. GUUCCGUUGGCGUAAUGGUAACGCGUAUCCCUCCUACGGAGAAGACUGCGGAUUCGAGACCCGUACGGAACG [C27A A37C G52A U59A]: the yeast fitness was at most 0.5. GUUCCGUUGGCGUAAUGGUAACGCGUAUCCCUCCUAAGGAGAAGACUGCGGGUUCGCGUCCCGUAUGGAACG [C27A A57C C66U]: the yeast fitness turned out to be 0.538. As for GUUCCGUUGGCGUAAUGGUAACGCGUAUCCGUCCUAAGGAGAAGACUGCAGGUUCGAGUCCCGUACGGAACG [C27A C31G G50A], the figure is 0.661; as for GUUCCGUUGGCGUAAUGGUAACGCGUAUCCCUCCUAACGAGAAGACUGCGCGUUCGAGUCCCGUACGGUACG [C27A G38C G51C A69U], at most 0.5. As for GUUCCGUUGGCGUAAUGGUAACGCGUAUCCCUCCUAAGCAGAAGACUGCGGGUUGGAGUCCCGUACGGACCG [C27A G39C C55G A70C], the figure is at most 0.5; as for GUUCCGUUGGCGUAAUGGUAACGCGUAUCGCUCCUAAGGACAAGACUGCGGGUUCGAGUCGUGUACGGUACG [C27A C30G G41C C61G C62U A69U], 0.557. Next, GUUCCGUUGGCGUAAUGGUAACGCGUAUCCCUCCUAUGGAGAAGACUGUGGGUUUGAGUGCCGUCCGGAACG [C27A A37U C49U C55U C60G A65C]: at most 0.5; GUUCCGUUGGCGUAAUGGUAACGCGUAUCCCUCCUGAGGAGAAGACUGCGGGAUCGAGUCCCGUACGGAGCG [C27A A36G U53A A70G]: at most 0.5. With GUUCCGUUGGCGUAAUGGUAACGCGUAUCCCUCCUAAGGACACGACUACGGGUUCGAGUCCCGUAUGGAACG [C27A G41C A43C G48A C66U], the yeast fitness stood at 0.546. Next, GUUCCGUUGGCGUAAUGGUAACGCGUAUCCUUCCUAAGGAGAAGACUGCGGGUUCGAGUCCCGUACGGAACG [C27A C31U]: 0.941; GUUCCGUUGGCGUAAUGGUAACGCGUAUCCCUGCUAAGAAGAAGACUGGGGGUUCGAGUCCCGUACGGAACG [C27A C33G G39A C49G]: at most 0.5; GUUCCGUUGGCGUAAUGGUAACGCGUAUCCUUCCUAAGGAGAAGACUGCGGGUUCGAGUGCCGUACGGAACG [C27A C31U C60G]: at most 0.5. As for GUUCCGUUGGCGUAAUGGUAACGCGUAUCCCUCCUAAGCAGAAGAAUGCGGGUUCGAGUCCCGUACGGAACG [C27A G39C C46A], the figure is at most 0.5.

On to GUUCCGUUGGCGUAAUGGUAACGCGUAUUCCUCCUAAGGAGAAGACUACGGGUUCGAGUCCCGUACGCAACG [C27A C29U G48A G68C], for which the yeast fitness is at most 0.5.

Turning to GUUCCGUUGGCGUAAUGGUAACGCGUAUCCCUCCUAAGGAGAAGACUGCGGCUUCGAGUCCCGUACGGAACG [C27A G52C], the yeast fitness is 0.562.
